The results in this text go back to ChEMBL document CHEMBL3526120, “Plasma stability-dependent circulation of acyl glucuronide metabolites in humans: how circulating metabolite profiles of muraglitazar and peliglitazar can lead to misleading risk assessment” (Drug Metab Dispos, 2011).

For data set [1], the system named is Homo sapiens. Put plainly: Drug metabolism in human plasma assessed as peliglitazar-1-O-beta-acyl glucuronide formation at 10 mg, po administered as single dose measured after 1 to 24 hrs by HPLC analysis. To be noted: in vivo. Type of data set: ADME, organism-based. Summed up: (§1)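 Healthy male volunteers received a single oral [14C] dose (approximately 100 μCi) in PEG-400 after fasting. K2EDTA blood drawn at 1, 4, 12 and 24 h. Plasma acidified to 5% acetic acid, stored at -20°C, pooled across subjects and extracted three times with methanol/acetonitrile (1:3). Radio-HPLC used fraction collection and counting; protein pellets were counted after NaOH digestion.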

The subject of data set [2] is Homo sapiens. Description: Drug metabolism in human plasma assessed as acyl isomer formation at 10 mg, po administered as single dose by HPLC analysis. The following applies: in vivo. Type of data set: ADME, organism-based. Summed up: as §1
The test system of data set [3] is Liver microsome. Put plainly: Drug metabolism in human liver microsomes assessed as glucuronidation rate per mg of protein at 10 uM after 15 mins by LC-MS/HPLC analysis in presence of 2 mM UDPGA. The format is ADME. To be noted: 0.25 h. The gist of the method:
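Human liver microsomes (1 mg/mL protein) with substrate 10 μM final, UDPGA 2 mM, MgCl2 10 mM, Tris 100 mM pH 7.4. Started with substrate at 37°C, stopped after 15 min with one volume acetonitrile, centrifuged. Supernatant analysed by LC/MS; fraction from the 278 nm UV trace as metabolite/(metabolite + parent).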
In general terms: Microsomes from liver hold many membrane-bound enzymes, among them those of drug oxidation.

A further data set relates to Hepatocyte. Put plainly: Drug metabolism in human hepatocytes assessed as glucuronidation rate per 10^6 cells at 5 uM after 1 hr by LC-MS/HPLC analysis in Krebs-Henseleit buffer.
Data set [4] is described as follows: Drug excretion in human urine at 20 mg, po measured during 0 to 168 hrs. Type of data set: ADME, organism-based. The following applies: read-out: Drug excretion.
Data set [5] is described as follows: Drug excretion in human bile at 20 mg, po measured during 3 to 8 hrs. The format is ADME, organism-based. To be noted: read-out: Drug excretion.
Data set [6] relates to Homo sapiens. Description: Drug metabolism in human plasma assessed as muraglitazar-1-O-beta-acyl glucuronide formation at 20 mg, po administered as single dose after 1 hr by HPLC analysis. The format is ADME, organism-based. To be noted: in vivo. The gist of the method:
as §1

Data set [7] concerns Homo sapiens. Put plainly: Drug metabolism in human plasma assessed as muraglitazar-1-O-beta-acyl glucuronide formation at 20 mg, po administered as single dose measured after 4 to 24 hrs by HPLC analysis. To be noted: in vivo. Type of data set: ADME, organism-based. The gist of the method:
as §1

For data set [8], the system named is Homo sapiens. Description: Drug metabolism in human plasma assessed as acyl isomer formation at 20 mg, po administered as single dose by HPLC analysis. The format is ADME, organism-based. To be noted: in vivo. Summed up: as §1
Data set [9] in a line: Drug excretion in human urine treated with [14C][…] at […], po measured during 0 to 168 hrs. Type of data set: ADME, organism-based. To be noted: in vivo.
Data set [10] in a line: Drug excretion in human bile treated with [14C][…] at […], po measured during 3 to 8 hrs. The format is ADME, organism-based. The following applies: in vivo.
Data set [11] can be described thus: Chemical stability of compound assessed as aglycon formation rate in 50 mM phosphate buffer at pH 7.4 by HPLC analysis. Type of data set: physicochemical. The gist of the method: (§2)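 Synthetic 1-O-β-acyl glucuronide at 50 μg/mL, incubated at 37°C and pH 7.4. […] used 50 mM sodium phosphate buffer; […] used human plasma buffered with 50 mM phosphate. Samples were taken at 0.25–48 h (3 tubes per time point), frozen at -80 °C and run on HPLC system III. Aglycon formation rate is the mean of rates within the linear range (<3 hr).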

The next data set has as its system Plasma. Put plainly: Stability in human plasma assessed as aglycon formation rate by HPLC analysis in presence of 50 mM phosphate. Type of data set: ADME, cell-free. Summed up: as §2
For data set [12], the system named is Liver microsome. Put plainly: Drug metabolism in human liver microsomes assessed as glucuronide oxidation rate per mg of protein in presence of NADPH. The format is ADME. The gist of the method:
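Acyl glucuronide (20 μM) was incubated for 15 min with human liver microsomes (2 mg/mL protein) in 50 mM sodium phosphate, with and without 1 mM NADPH. Products were separated on HPLC system II, quantified by UV at 278 nm and identified by LC/MS.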

Data set [13] has as its system Homo sapiens. Description: Drug level in human plasma assessed as compound formation treated with [14C]peliglitazar at 10 mg, po administered as single dose measured after 1 to 24 hrs by HPLC analysis. The format is ADME, organism-based. The following applies: in vivo. Summed up:
(§3)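 Healthy males aged 18–45 (four subjects) fasted at least 8 h, then took a single oral PEG-400 solution (~100 μCi) of [14C]muraglitazar 20 mg or [14C]peliglitazar 10 mg. K2EDTA plasma was taken at 1, 4, 12 and 24 h, acidified to 5% acetic acid and stored at -20 °C. Plasma was pooled across subjects, extracted three times with methanol/acetonitrile (1:3), and fractions from HPLC system II were radiocounted. Concentration came from relative radioactivity distribution, total radioactivity and specific activity.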

Data set [14] is described as follows: Drug excretion in human urine treated with [14C]muraglitazar at 20 mg, po measured during 0 to 168 hrs. The following applies: in vivo. The format is ADME, organism-based.
Data set [15] is described as follows: Drug excretion in human bile treated with [14C]muraglitazar at 20 mg, po measured during 3 to 8 hrs. Type of data set: ADME, organism-based. The following applies: in vivo.
The subject of data set [16] is Homo sapiens. Put plainly: Drug level in human plasma assessed as compound formation treated with [14C]muraglitazar at 20 mg, po administered as single dose measured after 1 hr by HPLC analysis. The format is ADME, organism-based. The following applies: in vivo. Summed up: as §3

SMILES strings stand for the structures.

As to `COc1ccc(OC(=O)N(CC(=O)O)[14C@@H](C)c2ccc(O[14CH2]Cc3nc(-c4ccccc4)oc3C)cc2)cc1`, the Drug metabolism result is reported as “metabolite_detected” in the data set on Homo sapiens [1], “metabolite_not_detected” with Homo sapiens [2], 32 pmol/min in the data set on Liver microsome [3] and 49 pmol/min in the data set with Hepatocyte.

With `COc1ccc(OC(=O)N(CC(=O)O)[C@@H](C)c2ccc(OCCc3nc(-c4ccccc4)oc3C)cc2)cc1` [PELIGLITAZAR], the dose excreted in [4] came out at 1.24%; in [5], 24.4%.

As to `COc1ccc(OC(=O)N(CC(=O)O)Cc2ccc(OCCc3nc(-c4ccccc4)oc3C)cc2)cc1` [MURAGLITAZAR], the dose excreted in data set [4] was determined as 2.13%; in data set [5], 39.9%.

Regarding `COc1ccc(OC(=O)N(CC(=O)O)C[14c]2[14cH][14cH][14c](OCCc3nc(-c4ccccc4)oc3C)[14cH][14cH]2)cc1`, the Drug metabolism entry in the data set on Homo sapiens [6] is reported as “metabolite_detected”; with Homo sapiens [7], “metabolite_not_detected”; in the data set on Homo sapiens [8], “metabolite_not_detected”; in the data set with Liver microsome [3], 33 pmol/min; with Hepatocyte it was 60 pmol/min.

As to `COc1ccc(OC(=O)N(CC(=O)O[C@@H]2O[C@H](C(=O)O)[C@@H](O)[C@H](O)[C@H]2O)[C@@H](C)c2ccc(OCCc3nc(-c4ccccc4)oc3C)cc2)cc1`, the Drug excretion in [9] was 0.24%; in data set [10] it was 16%. Also, the Drug metabolism is 0.5 ug/ml.hr in [11], 5.9 ug/ml.hr in the data set on Plasma, 24 pmol/min in the data set on Liver microsome [12] and “metabolite_detected” in the data set with Homo sapiens [13].

For `COc1ccc(OC(=O)N(CC(=O)O[C@@H]2O[C@H](C(=O)O)[C@@H](O)[C@H](O)[C@H]2O)Cc2ccc(OCCc3nc(-c4ccccc4)oc3C)cc2)cc1`, the Drug excretion stood at 0.81% in data set [14] and 15% in [15]. For the same molecule, the Drug metabolism in data set [11] is listed as 3.5 ug/ml.hr; with Plasma it was 16.7 ug/ml.hr; in the data set with Liver microsome [12], 22 pmol/min; in the data set with Homo sapiens [16], “metabolite_detected”.
